Test results as given in ChEMBL document CHEMBL1127787, “1,2,3-Triazole-[2',5'-bis-O-(tert-butyldimethylsilyl)-beta-D- ribofuranosyl]-3'-spiro-5"-(4"-amino-1",2"-oxathiole 2",2"-dioxide) (TSAO) analogues: synthesis and anti-HIV-1 activity” (J Med Chem, 1994).

What was measured:
CCRF-CEM [1] = experiment: Tested for the inhibitory activity of virus induced giant cell formation in HIV-1 infected CEM cells; assay type: functional, cell-based; settings: Homo sapiens
CCRF-CEM [2] = experiment: Tested for the inhibitory activity of virus induced giant cell formation in HIV-2 infected CEM cells; assay type: functional, cell-based; settings: Homo sapiens
MT4 [3] = experiment: Tested for the inhibitory activity of HIV-1 infected MT-4 cells; assay type: functional, cell-based; settings: Homo sapiens
In short: (§1)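 MT-4 cells (5 × 10^5/mL) grown in RPMI-1640 with 10% FCS, 2 mM L-glutamine and 0.075% NaHCO3. Infected with HIV-1 or HIV-2 at 100 CCID50/mL and mixed with compound dilutions (100 to 0.006 µg/mL). After 5 days viable cells were counted by trypan blue staining. EC50 is the concentration that reduces viable-cell loss in infected cultures by 50%.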

MT4 [4] = experiment: Tested for the inhibitory activity of HIV-2 infected MT-4 cells; assay type: functional, cell-based; settings: Homo sapiens; in short: as §1
MT4 [5] = experiment: Tested for the cytotoxic concentration required to reduce the number of viable mock infected MT-4 cells; assay type: functional; settings: Homo sapiens
In short: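 Mock-infected MT-4 cells (5 × 10^5/mL) in RPMI-1640 with 10% FCS were exposed to compound dilutions (100 to 0.006 µg/mL). Viable cells were counted by trypan blue at day 5; about 150-200 cells were counted in controls. CC50 is the concentration that reduces viable cell number by 50%.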

MT4 [6] = experiment: Tested for the ratio between CC50 (MT-4) to EC50 (MT-4); assay type: functional, Homo sapiens

Row | SMILES | EC50 (CCRF-CEM [1]) [µM] | EC50 (CCRF-CEM [2]) [µM] | EC50 (MT4 [3]) [µM] | EC50 (MT4 [4]) [µM] | CC50 (MT4 [5]) [µM] | Ratio (MT4 [6])
1 | CCOC(OCC)c1cn([C@@H]2O[C@H](CO[Si](C)(C)C(C)(C)C)[C@@]3(OS(=O)(=O)C=C3N)[C@H]2O[Si](C)(C)C(C)(C)C)nn1 | > 150 | > 150 | 73 | > 150 | > 150 | >2.1
2 | CC(C)(C)[Si](C)(C)OC[C@H]1O[C@@H](n2cc([Si](C)(C)C)nn2)[C@H](O[Si](C)(C)C(C)(C)C)[C@]12OS(=O)(=O)C=C2N | 2.8 | > 2.6 | ≥ 6.6 | > 6.6 | 9.5 | <=1.44
3 | CNC(=O)c1cn([C@@H]2O[C@H](CO[Si](C)(C)C(C)(C)C)[C@@]3(OS(=O)(=O)C=C3N)[C@H]2O[Si](C)(C)C(C)(C)C)nn1 | 1.2 | > 7 | 0.41 | > 7 | 12 | 28.8
4 | CC(C)(C)[Si](C)(C)OC[C@H]1O[C@@H](n2nncc2CCCCl)[C@H](O[Si](C)(C)C(C)(C)C)[C@]12OS(=O)(=O)C=C2N | 0.82 | > 7 | 1.9 | > 164 | 79 | 40.6
5 | CCCc1cnnn1[C@@H]1O[C@H](CO[Si](C)(C)C(C)(C)C)[C@@]2(OS(=O)(=O)C=C2N)[C@H]1O[Si](C)(C)C(C)(C)C | 3.9 | > 35 | 3.13 | > 350 | > 175 | >56
6 | COC(=O)c1nnn([C@@H]2O[C@H](CO[Si](C)(C)C(C)(C)C)[C@@]3(OS(=O)(=O)C=C3N)[C@H]2O[Si](C)(C)C(C)(C)C)c1C(=O)OC | 0.53 | > 30 | 0.48 | > 150 | 111 | 231
7 | CC(C)(C)[Si](C)(C)OC[C@H]1O[C@@H](n2nncc2CBr)[C@H](O[Si](C)(C)C(C)(C)C)[C@]12OS(=O)(=O)C=C2N | > 1.3 | > 6 | ≥ 6 | > 6 | 13 | <2.1
8 | CC(C)(C)[Si](C)(C)OC[C@H]1O[C@@H](n2ccnn2)[C@H](O[Si](C)(C)C(C)(C)C)[C@]12OS(=O)(=O)C=C2N | 3.4 | > 7.5 | 3.8 | > 7.5 | 15 | 4.1
9 | CCCCc1cnnn1[C@@H]1O[C@H](CO[Si](C)(C)C(C)(C)C)[C@@]2(OS(=O)(=O)C=C2N)[C@H]1O[Si](C)(C)C(C)(C)C | 1.5 | > 35 | 1.58 | > 170 | ≥ 170 | >=115
10 | CCOC(=O)c1cnnn1[C@@H]1O[C@H](CO[Si](C)(C)C(C)(C)C)[C@@]2(OS(=O)(=O)C=C2N)[C@H]1O[Si](C)(C)C(C)(C)C | 1.3 | > 165 | 3.2 | > 165 | > 165 | >51
11 | COC(=O)c1cn([C@@H]2O[C@H](CO[Si](C)(C)C(C)(C)C)[C@@]3(OS(=O)(=O)C=C3NC(C)=O)[C@H]2O[Si](C)(C)C(C)(C)C)nn1 | 28 | > 32 | ≥ 32 | > 32 | 56 | <=1.7
12 | Cc1cn([C@@H]2O[C@H](CO[Si](C)(C)C(C)(C)C)C3(OS(=O)(=O)C=C3N)[C@H]2O[Si](C)(C)C(C)(C)C)c(=O)[nH]c1=O (stereo partly drawn) | 0.06 | > 20 |  | > 20 | 14 | 
13 | CC(=O)c1cnnn1[C@@H]1O[C@H](CO[Si](C)(C)C(C)(C)C)[C@@]2(OS(=O)(=O)C=C2N)[C@H]1O[Si](C)(C)C(C)(C)C | 1.1 | > 70 | 2.3 | > 35 | 69 | 30
14 | CC(C)(C)[Si](C)(C)OC[C@H]1O[C@@H](n2cc(C(N)=O)nn2)[C@H](O[Si](C)(C)C(C)(C)C)[C@]12OS(=O)(=O)C=C2N | 0.9 | > 7 | 1.2 | > 7 | 15 | 12.5
15 | CC(C)(C)[Si](C)(C)OC[C@H]1O[C@@H](n2cc(CBr)nn2)[C@H](O[Si](C)(C)C(C)(C)C)[C@]12OS(=O)(=O)C=C2N | > 1.3 | > 1.3 | ≥ 6.5 | > 6.5 | 14 | <2.1
